The text below walks through data of ChEMBL document CHEMBL4196132, “Alkaloids with Immunosuppressive Activity from the Bark of Pausinystalia yohimbe” (J Nat Prod, 2018).

Activity calls are given as the source filed them. The rule behind the calls is not given here.

What all share (type): functional, cell-based
The subject of one experiment is HepG2. Put plainly: Cytotoxicity against human HepG2 cells assessed as reduction in cell viability at 100 uM after 24 hrs by MTT assay. Summed up: (§1)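 Human cancer lines grown in DMEM or RPMI-1640 with 10% FBS plus penicillin–streptomycin, 5% CO2, 37 °C. MTT read-out, viable-cell percentage measured at 490 nm. Doxorubicin hydrochloride as positive control.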
A general note: Tetrazolium assays rely on reduction of a dye to a coloured formazan, in cell work by metabolically active cells.

Another experiment has as its system HT-29. Description: Cytotoxicity against human HT-29 cells assessed as reduction in cell viability at 100 uM after 24 hrs by MTT assay. An outline of the steps: as §1
The test system of a further experiment is HeLa. Description: Cytotoxicity against human HeLa cells assessed as reduction in cell viability at 100 uM after 24 hrs by MTT assay. Summed up: as §1
For a further experiment, the system named is MCF7. Put plainly: Cytotoxicity against human MCF7 cells assessed as reduction in cell viability at 100 uM after 24 hrs by MTT assay. Summed up: as §1
The subject of a further experiment is B-cell line. Put plainly: Immunosuppressive activity in C57BL/6 mouse B cells assessed as inhibition of LPS-induced cell proliferation by MTT assay. Particulars: C57BL/6, B-cell. Summed up:
(§2)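 Splenocytes from male C57BL/6 mice (6–8 weeks), red cells lysed, in RPMI 1640 with 10% FBS. 5 × 10^5 cells per well, 5% CO2, 37 °C, 24 h. Stimulated with ConA 5 μg/mL (T cells) or LPS 10 μg/mL (B cells). MTT added for 4 h, pellet dissolved in DMSO, read at 490 nm. CsA and MMF as positive controls.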

A further experiment relates to Murine T-cell line. Description: Immunosuppressive activity in C57BL/6 mouse T cells assessed as inhibition of ConA-induced cell proliferation by MTT assay. To be noted: C57BL/6, T-cell. Summed up: as §2

Consider `C=C[C@H]1CN2CC[C@]3(C(=O)Nc4ccccc43)[C@@H]2C[C@@H]1/C(=C\OC)C(=O)OC`, for which the result with HepG2, with HT-29, in the experiment on HeLa and in the experiment on MCF7 was inactive.
Consider `C=C[C@@H]1CN2CC[C@@]3(C(=O)Nc4ccccc43)[C@@H]2C[C@@H]1/C(=C\OC)C(=O)OC`, for which the result with HepG2, in the experiment with HT-29, in the experiment with HeLa and in the experiment with MCF7 was inactive.
With `C=C[C@H]1CN2CCc3c([nH]c4ccccc34)[C@@H]2C[C@@H]1/C(=C\OC)C(=O)OC`, the figures for the IC50 in the experiment on B-cell line and in the experiment with Murine T-cell line were 13.5 µM and 16.8 µM, respectively. The result in the experiment on HepG2, with HT-29, in the experiment with HeLa and in the experiment on MCF7 was inactive.
Take `CC[C@@H]1C[N@+]2([O-])CCc3c([nH]c4ccccc34)[C@@H]2C[C@@H]1/C(=C\OC)C(=O)OC`: the outcome in the experiment with HepG2, with HT-29, in the experiment with HeLa and in the experiment on MCF7 was inactive.
For the molecule `C=C[C@H]1C[N@@+]2([O-])CCc3c([nH]c4ccccc34)[C@@H]2C[C@@H]1/C(=C\OC)C(=O)OC`, the result in the experiment with HepG2, in the experiment with HT-29, with HeLa and in the experiment on MCF7 was inactive.
With `CC[C@@H]1CN2CCc3c([nH]c4ccccc34)[C@@H]2C[C@@H]1/C(=C\OC)C(=O)OC`, the result with HepG2, in the experiment on HT-29, in the experiment with HeLa and in the experiment with MCF7 was inactive.
Regarding `CC[C@H]1CN2CCc3c([nH]c4ccccc34)[C@@H]2C[C@@H]1/C(=C\OC)C(=O)OC` (stereo in doubt; 14), the outcome in the experiment on HepG2, in the experiment with HT-29, in the experiment with HeLa and in the experiment on MCF7 was inactive.
As to `CC[C@@H]1CN2CC[C@]3(C(=O)Nc4ccccc43)[C@@H]2C[C@@H]1/C(=C\OC)C(=O)OC`, the outcome with HepG2, in the experiment on HT-29, with HeLa and with MCF7 was inactive.
In the case of `CC[C@@H]1CN2CC[C@@]3(C(=O)Nc4ccccc43)[C@@H]2C[C@@H]1/C(=C\OC)C(=O)OC`, the outcome in the experiment with HepG2, in the experiment with HT-29, in the experiment with HeLa and with MCF7 was inactive.
In the case of `C=C[C@H]1C[N@+]2([O-])CCc3c([nH]c4ccccc34)[C@@H]2C[C@@H]1/C(=C\OC)C(=O)OC`, the result in the experiment on HepG2, with HT-29, in the experiment with HeLa and with MCF7 was inactive.
Take `CC[C@H]1C[N@@+]2([O-])CCc3c([nH]c4ccccc34)[C@@H]2C[C@@H]1/C(=C\OC)C(=O)OC`: the outcome in the experiment with HepG2, in the experiment on HT-29, in the experiment on HeLa and in the experiment with MCF7 was inactive.
Consider `COC(=O)[C@H]1[C@H]2C[C@H]3c4[nH]c5ccccc5c4CCN3C[C@@H]2CC[C@@H]1O` [CORYNANTHEINE], for which the IC50 in the experiment on B-cell line was determined as 40.5 µM; in the experiment on Murine T-cell line, 27.6 µM. For the same molecule, the outcome in the experiment with HepG2, with HT-29, in the experiment on HeLa and in the experiment with MCF7 was inactive.
Take `CC[C@@H]1CN2CCc3c([nH]c4ccccc34)C2=C2OC(=O)C(C(=O)OC)=C21`: the outcome in the experiment with HepG2, with HT-29, with HeLa and in the experiment with MCF7 was inactive.
As to `CC[C@H]1CN2CCc3c([nH]c4ccccc34)[C@@H]2C[C@@H]1/C(=C\OC)C(=O)OC` (stereo in doubt; 13), the outcome with HepG2, with HT-29, in the experiment on HeLa and with MCF7 was inactive.
As to `CC[C@@H]1CN2C=Cc3c([nH]c4ccccc34)C2=C2OC(=O)C(C=O)=C21`, the result with HepG2, in the experiment on HT-29, with HeLa and in the experiment with MCF7 was inactive.
Consider `CC[C@@H]1C[N@@+]2([O-])CCc3c([nH]c4ccccc34)[C@@H]2C[C@@H]1/C(=C\OC)C(=O)OC`, for which the result in the experiment with HepG2, in the experiment with HT-29, with HeLa and in the experiment on MCF7 was inactive.

Usually IC50 stands for the point on the concentration scale where inhibition reaches its midpoint.
